Data: PubChem BioAssay
For part of these data: Measured potencies and affinities stand elsewhere. Calls of active or inactive are those of the source.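 Rule for the calls, unless noted: active = calcium signal ratio cut to more than 3 SD under the fully stimulated control mean yet still positive, in both repeats and the primary screen; inactive = the rest.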

Each molecule was assayed against Short transient receptor potential channel 4 (Mus musculus) (UniProt Q9QUQ5) (assay: blockers of DAMGO-evoked TRPC4 calcium flux – cell-based, second round, Fluo4, HEK293 TRPC4beta/mu-opioid, 1 µM, confirmation (AID 2637)). Details: at 1 µM.
Short transient receptor potential channel 4 (Mus musculus), sequence (Q9QUQ5 whole entry, looked up): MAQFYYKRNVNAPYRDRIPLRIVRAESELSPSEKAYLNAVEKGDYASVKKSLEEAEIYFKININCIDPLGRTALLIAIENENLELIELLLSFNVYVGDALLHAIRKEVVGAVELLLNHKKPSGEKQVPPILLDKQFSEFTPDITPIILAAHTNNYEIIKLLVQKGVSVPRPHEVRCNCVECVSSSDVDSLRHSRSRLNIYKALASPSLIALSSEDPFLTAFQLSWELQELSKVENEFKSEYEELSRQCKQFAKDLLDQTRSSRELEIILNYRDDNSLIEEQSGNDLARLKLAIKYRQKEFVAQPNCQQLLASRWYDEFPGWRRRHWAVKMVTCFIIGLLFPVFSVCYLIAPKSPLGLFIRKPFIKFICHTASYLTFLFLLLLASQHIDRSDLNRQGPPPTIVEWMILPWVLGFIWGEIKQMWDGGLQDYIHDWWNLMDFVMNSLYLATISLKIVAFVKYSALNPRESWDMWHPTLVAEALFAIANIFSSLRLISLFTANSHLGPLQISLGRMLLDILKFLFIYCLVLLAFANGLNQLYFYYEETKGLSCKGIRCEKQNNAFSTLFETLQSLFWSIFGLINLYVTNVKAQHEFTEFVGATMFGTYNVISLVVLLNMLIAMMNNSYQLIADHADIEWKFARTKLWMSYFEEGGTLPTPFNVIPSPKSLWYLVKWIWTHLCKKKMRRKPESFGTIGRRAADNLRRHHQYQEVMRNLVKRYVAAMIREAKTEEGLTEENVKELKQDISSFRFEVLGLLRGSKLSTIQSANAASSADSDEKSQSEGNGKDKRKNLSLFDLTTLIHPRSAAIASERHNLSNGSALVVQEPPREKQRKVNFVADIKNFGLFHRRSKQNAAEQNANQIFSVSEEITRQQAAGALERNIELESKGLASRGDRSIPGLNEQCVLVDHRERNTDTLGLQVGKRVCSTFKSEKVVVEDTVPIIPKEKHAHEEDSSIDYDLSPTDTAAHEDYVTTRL
Outline: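 Test system: HEK293 stable line co-expressing TRPC4beta and mu-opioid receptor | Probe or stimulus: Sequential submaximal then maximal DAMGO stimulation | Dosing: 1 µM single point | Timing: Fluo4 loading 45 min at room temperature, compound 110 s | Signal: Fluo4 calcium fluorescence, kinetic real-time read after baseline | Controls: ECmax and compound-free wells | Repeats: Duplicates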

outcome, inactive:
Cc1cccn2c(CNCCc3ccccn3)c(C(=O)N3CCOCC3)nc12, COc1ccc(/C=N/NC(=O)C2COc3ccccc3O2)cc1OC (stereo not drawn), CN(C)CCNC(=O)c1c(NC(=O)c2ccccc2)sc2c1CCCC2, Cc1ccccc1N1CC(O)(c2ccccc2)[N+]2=C1SCC2 (stereo not drawn), CC(C)Cc1ccc(CN2CCCC(NC(=O)CCn3cnnn3)C2)cc1 (stereo not drawn), CN1CCN(Cc2nc3c(c(=O)[nH]c(=O)n3C)n2Cc2c(F)cccc2Cl)CC1, O=C(CC1C(=O)NCCN1Cc1cccc(Oc2ccccc2)c1)NCCc1ccccn1 (stereo not drawn), CN(C)CCCN(C(=O)c1ccc(Cl)s1)c1nc2cc3c(cc2s1)OCO3, Cc1cc(CSC(=N)N)c(CSC(=N)N)cc1C, COC(=O)c1ccc(N2CCN(C)CC2)c(NC(=O)c2ccc(Br)o2)c1, CCc1cc(OCCN(C)C)ccc1Cl, C=CCn1c(/N=C/c2ccc(N(C)C)cc2)nc2ccccc21, CCC1CCCCN1S(=O)(=O)c1ccc(C(=O)N(CCCN(C)C)c2nc3cc4c(cc3s2)OCO4)cc1 (stereo not drawn), CCn1c(CN2CCN(Cc3ccc(C)cc3)C(CCO)C2)nc2ccccc21 (stereo not drawn), O=C(NCc1ccccc1)C1=C[C@@H](C2CCCCC2)C[C@@H](OCc2ccc(CO)cc2)O1, CCN1CCCC1CNS(=O)(=O)c1c(C)cc(C)cc1C (stereo not drawn), CSc1ccc(C(=O)NCC(c2ccco2)N(C)C)cc1[N+](=O)[O-] (stereo not drawn), Cc1ccc2nc(N(CCCN(C)C)C(=O)c3ccc(S(=O)(=O)N4CCc5ccccc5C4)cc3)sc2c1, COc1ccccc1/C=C/CN1CCCC(CCC(=O)NCc2ccc(F)c(F)c2)C1 (stereo not drawn), CC[C@@H](C)[C@H](CNC)NC[C@@H](Cc1cccc2ccccc12)NCCc1cccc(C(F)(F)F)c1, CC(C)C1CC(CCNCc2ccc(N(C)C)cc2)(c2ccccc2)CCO1 (stereo not drawn), Clc1cc(Cl)cc(C2=NC(Cc3ccccc3)CO2)c1 (stereo not drawn), O=C(NCCc1cnc[nH]1)c1ccc(-c2ccccc2)cc1, COCC1CCN(Cc2cn(-c3ccccc3F)nc2-c2cc(C)sc2C)CC1, Cc1cc(C)cc(NC(=S)N2CCN(c3ncc(C(F)(F)F)cc3Cl)CC2)c1, CC(C)C1CC(CCNCc2ccc3c(c2)OCO3)(c2ccccc2)CCO1 (stereo not drawn), Cc1ccc(CNC(=O)C2CCCN(Cc3cnn(-c4ccccc4)c3-n3cccc3)C2)cc1 (stereo not drawn), CN1CCN(c2ccc(NC(=O)COc3cccc4ccccc34)cc2)CC1, COc1ccc(CSCCN)cc1Cl, Cc1csc2c(N3CCN(C(=O)Nc4ccccc4)CC3)ncnc12, CCOC(=O)C1(Cc2ccccc2)CCN(Cc2cn[nH]c2-c2ccccc2)CC1, CCOc1ccccc1C1CC(c2ccc(Cl)cc2)Nc2nc(N)nn21 (stereo not drawn), O=C(c1sc2ccccc2c1Cl)N(Cc1ccccc1)C1CCS(=O)(=O)C1 (stereo not drawn), Cc1ccc(C)c(-n2cc(CNCCCn3cccn3)c(-c3ccccc3)n2)c1, NC(=O)C1CCCN(CCc2ccccc2)C1 (stereo not drawn), CCn1c(=O)c(C(=O)NNC(=O)c2ccccc2F)c(O)c2ccccc21, O=C(NCc1ccccc1)C1=C[C@H](c2ccccc2)C[C@H](OCc2ccc(CO)cc2)O1, O=C(CC1C(=O)NCCN1Cc1ccccc1C(F)(F)F)NCCc1ccccn1 (stereo not drawn), CCn1c(N2CCN(S(=O)(=O)CC)CC2)nc2ccccc21

Each molecule was assayed against Short transient receptor potential channel 4 (Mus musculus) (UniProt Q9QUQ5) (assay: potentiation of DAMGO-evoked TRPC4 calcium signal – cell-based, HEK293 TRPC4/mu-opioid, Fluo-4 calcium, EC20 DAMGO, dose response (AID 434941;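 active = earlier screen potentiator hit that boosts the TRPC4 ion channel at some dose, with a dose response; inactive = no potentiation, no dose response, or not a prior hit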;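 note: calcium entry triggered by an EC20 dose of DAMGO at the co-expressed mu-opioid receptor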)). Details: HEK293 TRPC4/mu-opioid cells, Fluo-4 calcium fluorescence; series mostly up to 20 µM.

outcome, inactive:
Cc1cccn2c(CNCCc3ccccn3)c(C(=O)N3CCOCC3)nc12, COc1ccc(/C=N/NC(=O)C2COc3ccccc3O2)cc1OC (stereo not drawn), CN(C)CCNC(=O)c1c(NC(=O)c2ccccc2)sc2c1CCCC2, Cc1ccccc1N1CC(O)(c2ccccc2)[N+]2=C1SCC2 (stereo not drawn), CC(C)Cc1ccc(CN2CCCC(NC(=O)CCn3cnnn3)C2)cc1 (stereo not drawn), CN1CCN(Cc2nc3c(c(=O)[nH]c(=O)n3C)n2Cc2c(F)cccc2Cl)CC1, O=C(CC1C(=O)NCCN1Cc1cccc(Oc2ccccc2)c1)NCCc1ccccn1 (stereo not drawn), CN(C)CCCN(C(=O)c1ccc(Cl)s1)c1nc2cc3c(cc2s1)OCO3, Cc1cc(CSC(=N)N)c(CSC(=N)N)cc1C, COC(=O)c1ccc(N2CCN(C)CC2)c(NC(=O)c2ccc(Br)o2)c1, CCc1cc(OCCN(C)C)ccc1Cl, C=CCn1c(/N=C/c2ccc(N(C)C)cc2)nc2ccccc21, CCC1CCCCN1S(=O)(=O)c1ccc(C(=O)N(CCCN(C)C)c2nc3cc4c(cc3s2)OCO4)cc1 (stereo not drawn), CCn1c(CN2CCN(Cc3ccc(C)cc3)C(CCO)C2)nc2ccccc21 (stereo not drawn), O=C(NCc1ccccc1)C1=C[C@@H](C2CCCCC2)C[C@@H](OCc2ccc(CO)cc2)O1, CCN1CCCC1CNS(=O)(=O)c1c(C)cc(C)cc1C (stereo not drawn), CSc1ccc(C(=O)NCC(c2ccco2)N(C)C)cc1[N+](=O)[O-] (stereo not drawn), Cc1ccc2nc(N(CCCN(C)C)C(=O)c3ccc(S(=O)(=O)N4CCc5ccccc5C4)cc3)sc2c1, COc1ccccc1/C=C/CN1CCCC(CCC(=O)NCc2ccc(F)c(F)c2)C1 (stereo not drawn), CC[C@@H](C)[C@H](CNC)NC[C@@H](Cc1cccc2ccccc12)NCCc1cccc(C(F)(F)F)c1, CC(C)C1CC(CCNCc2ccc(N(C)C)cc2)(c2ccccc2)CCO1 (stereo not drawn), Clc1cc(Cl)cc(C2=NC(Cc3ccccc3)CO2)c1 (stereo not drawn), O=C(NCCc1cnc[nH]1)c1ccc(-c2ccccc2)cc1, COCC1CCN(Cc2cn(-c3ccccc3F)nc2-c2cc(C)sc2C)CC1, Cc1cc(C)cc(NC(=S)N2CCN(c3ncc(C(F)(F)F)cc3Cl)CC2)c1, CC(C)C1CC(CCNCc2ccc3c(c2)OCO3)(c2ccccc2)CCO1 (stereo not drawn), Cc1ccc(CNC(=O)C2CCCN(Cc3cnn(-c4ccccc4)c3-n3cccc3)C2)cc1 (stereo not drawn), CN1CCN(c2ccc(NC(=O)COc3cccc4ccccc34)cc2)CC1, COc1ccc(CSCCN)cc1Cl, Cc1csc2c(N3CCN(C(=O)Nc4ccccc4)CC3)ncnc12, CCOC(=O)C1(Cc2ccccc2)CCN(Cc2cn[nH]c2-c2ccccc2)CC1, CCOc1ccccc1C1CC(c2ccc(Cl)cc2)Nc2nc(N)nn21 (stereo not drawn), O=C(c1sc2ccccc2c1Cl)N(Cc1ccccc1)C1CCS(=O)(=O)C1 (stereo not drawn), Cc1ccc(C)c(-n2cc(CNCCCn3cccn3)c(-c3ccccc3)n2)c1, NC(=O)C1CCCN(CCc2ccccc2)C1 (stereo not drawn), CCn1c(=O)c(C(=O)NNC(=O)c2ccccc2F)c(O)c2ccccc21, O=C(NCc1ccccc1)C1=C[C@H](c2ccccc2)C[C@H](OCc2ccc(CO)cc2)O1, O=C(CC1C(=O)NCCN1Cc1ccccc1C(F)(F)F)NCCc1ccccn1 (stereo not drawn), CCn1c(N2CCN(S(=O)(=O)CC)CC2)nc2ccccc21
